Test results taken from ChEMBL document CHEMBL2069171, “Novel monobactams utilizing a siderophore uptake mechanism for the treatment of gram-negative infections” (Bioorg Med Chem Lett, 2012).
≈ marks a conversion by molar mass, not a printed value.

Key:
Pseudomonas aeruginosa [1] = assay: Antibacterial activity against beta-lactam- and quinolone-resistant Pseudomonas aeruginosa 1042-06; assay type: functional
Pseudomonas aeruginosa [2] = assay: Antibacterial activity against Pseudomonas aeruginosa; assay type: functional
How it was run: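 MICs for P. aeruginosa were determined on a drug-susceptible strain, 1091-05 (penicillin-resistant, quinolone-sensitive clinical strain), and a recent MDR clinical isolate, 1042-06. For selected analogs, MIC90 was taken from broader strain panels as the concentration inhibiting visible growth of 90 percent of strains.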

Escherichia coli = assay: Antibacterial activity against Escherichia coli; assay type: functional
How it was run: (§1)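 MICs determined against an organism panel of drug-susceptible strains and recent MDR clinical isolates. For selected analogs, MIC90 was taken from broader panels as the concentration inhibiting visible growth of 90 percent of strains.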

Pseudomonas aeruginosa [3] = assay: Antibacterial activity against penicillin-resistant, quinolone-sensitive Pseudomonas aeruginosa 1091-05; assay type: functional
Acinetobacter baumannii = assay: Antibacterial activity against Acinetobacter baumannii; assay type: functional; how it was run: as §1
Klebsiella pneumoniae = assay: Antibacterial activity against Klebsiella pneumoniae; assay type: functional; how it was run: as §1
[4] = Fraction unbound in rat plasma; assay type: ADME, cell-free
[5] = Fraction unbound in human plasma; assay type: ADME, cell-free
Rattus norvegicus = assay: Unbound clearance in rat at 1 mg/kg, iv; assay type: ADME, organism-based; parameters: dose 1 mg/kg, route intravenous; conditions: in vivo
[6] = Total clearance in rat at 1 mg/kg, iv; assay type: ADME, organism-based; parameters: dose 1 mg/kg, route intravenous; conditions: in vivo
[7] = Aqueous stability of the compound at pH 6; assay type: physicochemical; conditions: buffer
[8] = Fraction unbound in mouse plasma; assay type: ADME, cell-free
[9] = Total clearance in mouse plasma relative to protein binding and blood flow; assay type: ADME, organism-based
[10] = Clearance in mouse; assay type: ADME, organism-based; conditions: in vivo
Pseudomonas aeruginosa [11] = assay: Antibacterial activity against penicillin-resistant, quinolone-sensitive Pseudomonas aeruginosa 1091-05 infected in mouse model of pneumonia assessed as reduction of lung colony forming unit counts; assay type: functional
How it was run: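 Murine pneumonia model infected with P. aeruginosa 1091-05. ED50, in mg/kg/dose, derived from reductions in lung CFU counts over the course of the study.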

Compound | MIC (Pseudomonas aeruginosa [1]) [µg/mL] | MIC90 (Pseudomonas aeruginosa [2]) [µg/mL] | MIC90 (Escherichia coli) [µg/mL] | MIC (Pseudomonas aeruginosa [3]) [µg/mL] | MIC90 (Acinetobacter baumannii) [µg/mL] | MIC90 (Klebsiella pneumoniae) [µg/mL] | further results
CC(C)(O/N=C(\C(=O)N[C@H]1CN(C(=O)NS(=O)(=O)n2nc(-c3cc(=O)c(O)c[nH]3)n(C[C@@H](O)CO)c2=O)C1=O)c1csc(N)n1)C(=O)O (stereo in doubt) | 0.5 (≈ 0.7 µM) |  |  |  |  |  | 
C[C@@H](O)[C@H]1C(=O)N2C(C(=O)O)=C(S[C@@H]3CN[C@H](C(=O)N(C)C)C3)[C@H](C)[C@H]12 [MEROPENEM] |  | > 64 | 0.06 (≈ 0.156 µM) | 0.5 (≈ 1.3 µM) | 64 (≈ 167 µM) | 32 (≈ 83.4 µM) | 
CC(C)(O/N=C(\C(=O)N[C@@H]1C(=O)N(S(=O)(=O)O)[C@@H]1COC(=O)CNC(=O)c1ccc(O)c(O)c1)c1csc(N)n1)C(=O)O (stereo in doubt) | 16 (≈ 24.8 µM) |  |  | 1 (≈ 1.55 µM) |  |  | 
CC(C)(O/N=C(\C(=O)N[C@@H]1C(=O)N(S(=O)(=O)O)[C@@H]1COC(=O)CNC(=O)c1cc(=O)c(O)cn1O)c1csc(N)n1)C(=O)O (stereo in doubt) | 0.5 (≈ 0.756 µM) | 2 (≈ 3.02 µM) | 1 (≈ 1.51 µM) | 0.125 (≈ 0.189 µM) | > 64 | 32 (≈ 48.4 µM) | fraction unbound [4]: 0.36; fraction unbound [5]: 0.57; CL free (Rattus norvegicus): 24.7 mL/min/kg; clearance [6]: 8.9 mL/min/kg; Stability [7]: Stable
CC1(C)[C@H](NC(=O)/C(=N\OCc2cc(=O)c(O)cn2O)c2csc(N)n2)C(=O)N1OS(=O)(=O)O (stereo in doubt) | 8 (≈ 15.4 µM) | 4 (≈ 7.71 µM) | 16 (≈ 30.9 µM) | 1 (≈ 1.93 µM) | 64 (≈ 123 µM) | > 64 | 
CC(C)(O/N=C(\C(=O)N[C@@H]1C(=O)N(S(=O)(=O)O)[C@@H]1CNC(=O)c1cc(-c2cc(=O)c(O)cn2O)no1)c1csc(N)n1)C(=O)O (stereo in doubt) | 0.125 (≈ 0.186 µM) | 0.25 (≈ 0.373 µM) | 1 (≈ 1.49 µM) | 0.125 (≈ 0.186 µM) | > 64 | 16 (≈ 23.9 µM) | fraction unbound [8]: 0.65; fraction unbound [4]: 0.33; clearance [9]: 87 mL/min/kg; clearance [10]: 34.7 mL/min/kg; fraction unbound [5]: 0.46; CL free (Rattus norvegicus): 24.5 mL/min/kg; clearance [6]: 8.1 mL/min/kg; ED50 (Pseudomonas aeruginosa [11]): 73.6 mg/kg
Nc1nc(/C(=N/OCC(=O)O)C(=O)N[C@@H]2C(=O)N(S(=O)(=O)O)[C@@H]2COC(=O)CNC(=O)c2ccc(O)c(O)c2)cs1 (stereo in doubt) | 32 (≈ 51.9 µM) |  |  | 0.5 (≈ 0.811 µM) |  |  | 
CC(C)(O/N=C(\C(=O)N[C@@H]1C(=O)N(S(=O)(=O)O)[C@@H]1COC(=O)c1ccnc(-c2cc(=O)c(O)c[nH]2)n1)c1csc(N)n1)C(=O)O (stereo in doubt) | 32 (≈ 48 µM) |  |  | 8 (≈ 12 µM) |  |  | 
CC(C)(O/N=C(\C(=O)N[C@@H]1C(=O)N(S(=O)(=O)O)[C@@H]1COC(=O)c1cc(-c2cc(=O)c(O)cn2O)no1)c1csc(N)n1)C(=O)O (stereo in doubt) | 0.25 (≈ 0.372 µM) | 1 (≈ 1.49 µM) | 0.125 (≈ 0.186 µM) | 0.25 (≈ 0.372 µM) | > 64 | 2 (≈ 2.98 µM) | fraction unbound [4]: 0.24; fraction unbound [5]: 0.32; CL free (Rattus norvegicus): 144.6 mL/min/kg; clearance [6]: 34.7 mL/min/kg
CC(C)(O/N=C(\C(=O)N[C@@H]1C(=O)N(S(=O)(=O)O)[C@@H]1COC(=O)CNC(=O)c1cc(=O)c(O)c[nH]1)c1csc(N)n1)C(=O)O (stereo in doubt) | 32 (≈ 49.6 µM) |  |  | 1 (≈ 1.55 µM) |  |  | 
CC(C)(O/N=C(\C(=O)N[C@@H]1C(=O)N(S(=O)(=O)O)[C@@H]1COC(=O)c1csc(-c2cc(=O)c(O)c[nH]2)n1)c1csc(N)n1)C(=O)O (stereo in doubt) | 1 (≈ 1.49 µM) |  |  | 0.5 (≈ 0.744 µM) |  |  | 
C[C@H]1[C@H](NC(=O)/C(=N\OC(C)(C)C(=O)O)c2csc(N)n2)C(=O)N1C(=O)NS(=O)(=O)n1nc(-c2cc(=O)c(O)c[nH]2)n(C[C@@H](O)CO)c1=O (stereo in doubt) |  |  |  |  |  |  | Stability [7]: Stable
CC(C)(O/N=C(\C(=O)N[C@@H]1C(=O)N(S(=O)(=O)O)[C@@H]1COC(=O)c1cc(-c2cc(=O)c(O)c[nH]2)no1)c1csc(N)n1)C(=O)O (stereo in doubt) | 4 (≈ 6.1 µM) |  |  | 4 (≈ 6.1 µM) |  |  | 
